hIAP inh = blocks human intestinal alkaline phosphatase | 330,000 tested, 0.12% active | P09923 | AID 2544 | purified IAP, CDP-Star luminescence, 30 min | inhibition, % at 10 µM;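 active = inhibition reaching a set limit with compound at 10 µM in the primary screen, cut at about 35% in these data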
Target sequence (P09923 whole entry, looked up): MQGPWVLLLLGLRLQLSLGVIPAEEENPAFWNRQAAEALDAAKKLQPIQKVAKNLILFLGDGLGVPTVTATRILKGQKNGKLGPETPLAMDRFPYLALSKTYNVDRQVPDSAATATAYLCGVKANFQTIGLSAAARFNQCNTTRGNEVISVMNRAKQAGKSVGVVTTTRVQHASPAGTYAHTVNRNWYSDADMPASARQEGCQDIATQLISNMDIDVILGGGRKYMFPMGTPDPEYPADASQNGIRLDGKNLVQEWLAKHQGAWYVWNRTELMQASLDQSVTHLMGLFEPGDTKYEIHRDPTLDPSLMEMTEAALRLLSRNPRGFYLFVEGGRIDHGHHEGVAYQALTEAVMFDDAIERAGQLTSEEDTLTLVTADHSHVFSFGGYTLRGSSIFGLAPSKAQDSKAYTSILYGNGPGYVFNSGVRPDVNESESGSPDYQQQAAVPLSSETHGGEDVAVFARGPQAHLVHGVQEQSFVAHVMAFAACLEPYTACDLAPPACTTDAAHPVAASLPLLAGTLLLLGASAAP
mIAP activ = mouse IAP activation. muIAP, CDP-Star luminescence, 30 min; active compounds read high; 1 = vehicle-only enzyme signal, 0 = enzyme-free wells. activation factor at 10 µM. 330,000 tested, 0.24% active. AID 2805;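 active = activation factor of at least 2 at 20 µM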
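Assay system: mouse IAP enzyme; reagent: chemiluminescent substrate CDP-Star; dosing: test compounds delivered from DMSO solution; schedule: 30 min at room temperature; measured by: luminescence from enzymatic CDP-Star hydrolysis; controls: DMSO-only wells and no-enzyme negative control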
bIAP inh = intestinal alkaline phosphatase (bovine) inhibition | 190,000 tested, under 10 active | inhibition, % at 20 µM | purified bovine IAP, CDP-star luminescence, 30 min;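 active = over 50% inhibition of intestinal alkaline phosphatase at 20 µM in the single-dose screen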
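System: purified bovine intestinal alkaline phosphatase (IAP) enzyme; Input: IAP diluted 1/65,000,000 in the well; Measured by: CDP-star luminescence signal; Compound dosing: 20 µM single dose; Incubation: 30 min reaction at room temperature.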
hIAP activ = increases human intestinal alkaline phosphatase activity | purified human IAP, CDP-Star luminescence, 30 min; active compounds read high; 1 = vehicle-only enzyme, 0 = enzyme-free background | AID 2524 | 330,000 tested, 0.16% active | activation factor at 10 µM | P09923;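 active = activation factor of the enzyme at least 2-fold when tested at 20 µM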
bIAP activator = increases bovine intestinal alkaline phosphatase activity; 200,000 tested, 0.17% active; purified bovine IAP, CDP-star luminescence, 30 min; active compounds read high; fold of DMSO-control signal, blank-subtracted; activation factor at 20 µM;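 active = activation factor of 2 or more at 20 µM, a signal rise over negative controls twice the positive control's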
mIAP block = mouse IAP inhibition; inhibition, % at 10 µM; 330,000 tested, 0.2% active; AID 2806; purified mouse IAP, CDP-Star luminescence, 30 min;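 active = inhibition of at least 40% at 10 µM in the primary screen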
Of the large screens only hits and unclear results are named; the others gave an inactive call. Compounds with a hit are over-represented: about 0.79% of the library has one in this group of screens.

Cc1cccc(NC(=S)NC2CCCC2)c1	none
O=C(NCC(=O)N(c1cccnc1)C(C(=O)NC1CCCC1)c1ccccc1F)c1ccco1 (stereo unspecified)	none (no result: bIAP inh, bIAP activator)
Cc1ccc(NC(=O)NCCSc2ccc(C)cc2)cc1	mIAP activ 2.5
O=C(Nc1ccc(F)cc1F)Nc1csc2ccccc12	mIAP activ 2.3 (no result: bIAP inh, bIAP activator)
CCCn1c(N)c(N(CCOC)C(=O)CSCC(=O)Nc2ccc(OC)cc2)c(=O)[nH]c1=O	none (no result: bIAP inh, bIAP activator)
CC(C)CCNC(=S)Nc1ccc(Br)cc1	mIAP activ 2.2
Cc1nn(Cc2ccc(F)cc2)c(C)c1NC(=O)C1c2ccccc2Oc2ccccc21	mIAP activ 2.9
CCOC(=O)c1sc(NC(=O)C(C)Sc2nnc(N)s2)nc1C (stereo unspecified)	none
O=C(Nc1ccccc1)Nc1ccc(S(=O)(=O)N2CCCCC2)cc1	mIAP activ 2.4
O=C(Cc1ccccc1)c1c[nH]c(C(=O)NC2CCCC2)c1	none
O=S(=O)(Nc1cccc(-c2ccc3nncn3n2)c1)c1ccc(Cl)s1	none
O=C(Nc1ccncc1)Nc1cccc(C(F)(F)F)c1	none (no result: bIAP inh, bIAP activator)
Cc1cc2nsnc2c(S(=O)(=O)N2CCN(C)CC2)c1C	none (no result: bIAP inh, bIAP activator)
CC1Cc2cc(/C(O)=C3/C(=O)C(=O)N(CCN4CCOCC4)C3c3ccc([N+](=O)[O-])cc3)ccc2O1 (stereo unspecified)	none (no result: bIAP inh, bIAP activator)
CCN(C(=O)CCCCC(=O)N(CC)c1ccccc1)c1ccccc1	none (no result: bIAP inh, bIAP activator)
CN1CCN(S(=O)(=O)c2cccc(C(=O)N(C)CC(=O)Nc3ccc(F)c(F)c3F)c2)CC1	none (no result: bIAP inh, bIAP activator)
CC1CCN(S(=O)(=O)c2cccc3cccnc23)CC1	none (no result: bIAP inh, bIAP activator)
COC(=O)C1=C(C)NC(=O)NC1c1ccc(N2CCC(c3ccccc3)=N2)cc1 (stereo unspecified)	mIAP activ 2.2
Cc1nn(Cc2cccc(Oc3ccccc3)c2)c(C)c1NC(=O)NC12CC3CC(CC(C3)C1)C2	mIAP activ 6.8
Cc1ccc(NC(=O)Nc2cc(S(=O)(=O)N(C)C)ccc2C)cc1	mIAP activ 2.8
O=C(CN1CCN(C(=O)c2ccco2)CC1)Nc1ccccc1	none (no result: bIAP inh, bIAP activator)
N=c1ncn(CC(O)CO)c2nc(N3CCOCC3)[nH]c12 (stereo unspecified)	none
O=C(NCCSCc1ccco1)Nc1cc(Cl)cc(Cl)c1	mIAP activ 2.4 (no result: bIAP inh, bIAP activator)
S=C(NCc1ccco1)Nc1ccc(Cl)c(Cl)c1	mIAP activ 2.3
CN(C)S(=O)(=O)c1ccc(C(=O)Nc2cc3c(cc2C(=O)O)OCCCO3)cc1	none (no result: bIAP inh, bIAP activator)
CC1=C(C#N)C(=O)N(C2CCS(=O)(=O)C2)C(=O)/C1=C\c1ccco1 (stereo unspecified)	mIAP block 46.8 (no result: bIAP inh, bIAP activator)
COc1ccc(C(=O)NCCCn2ccnc2)cc1	none
CCOC(=O)c1ccc(NC(=S)NC2CCCC2)cc1	mIAP activ 2.2
COc1cccc(NC(=O)CN2C(=O)NC3(CCc4ccccc43)C2=O)c1 (stereo unspecified)	none (no result: bIAP inh, bIAP activator)
CCn1cc(CNCc2cn(-c3ccccc3C)nc2-c2ccc(OC)c(F)c2)cn1	none
CNC[C@H]1Oc2ccc(NC(=O)Nc3ccc4c(c3)OCO4)cc2C(=O)N([C@H](C)CO)C[C@@H]1C	mIAP activ 2.16 (no result: bIAP inh, bIAP activator)
Cc1cc2nc(CCN(C(=S)NCC(C)C)C3CCCC3)[nH]c2cc1C	mIAP activ 2.13
CCOC(=O)C1CCN(C(=O)C2(NC(=O)Nc3ccccc3C)CCCCC2)CC1	none (no result: bIAP inh, bIAP activator)
S=C(NCc1ccc2c(c1)OCO2)Nc1ccc(-c2nc3ccccc3[nH]2)cc1	mIAP activ 2.3
Cc1ccc(NC(=O)Nc2ccccc2F)cc1S(=O)(=O)N1CCOCC1	mIAP activ 2.6 (no result: bIAP inh, bIAP activator)
O=c1[nH]c(C2CCN(S(=O)(=O)c3ccc(C(F)(F)F)cc3)CC2)nc2c1nnn2Cc1ccccc1	none (no result: bIAP inh, bIAP activator)
O=C(CN1C2=NCCCN2c2ccccc21)c1ccc([N+](=O)[O-])cc1	none
O=C(O)Cc1ccc(O)c(O)c1	mIAP block 60 (no result: bIAP inh, bIAP activator)
O=C(Nc1ccccc1)Nc1nc(-c2ccc(F)c(F)c2)cs1	mIAP activ 2.5 (no result: bIAP inh, bIAP activator)
Cc1ccc(S(=O)(=O)/N=C2/NC(=O)/C(=C\c3ccccc3)S2)cc1	none (no result: bIAP inh, bIAP activator)
S=C(NCCCc1ccccc1)Nc1ccc(Cl)cc1	mIAP activ 2.7
COc1ccc(CC(=O)N/N=C/c2ccc(-c3cccc(C(=O)O)c3)o2)cc1OC	none (no result: bIAP inh, bIAP activator)
CSc1nnc(-c2ccco2)c(-c2ccco2)n1	mIAP block 46
O=C(NC1CCCCC1)c1ccc(CS(=O)Cc2ccc(Cl)cc2)o1 (stereo unspecified)	none (no result: bIAP inh, bIAP activator)
O=C(CCc1ccncc1)N1CCCC(Nc2ccc(F)c(F)c2)C1 (stereo unspecified)	none (no result: bIAP inh, bIAP activator)
Cc1ccc(Nc2nc(/N=C/NO)n[nH]2)cc1C	hIAP activ 2.5
CC12CCC(=O)N1C(C(=O)N1CCN(S(=O)(=O)c3ccc(F)c(F)c3)CC1)CS2 (stereo unspecified)	none (no result: bIAP inh, bIAP activator)
O=C(Nc1ccccc1)Nc1nc(-c2ccc(F)cc2)cs1	mIAP activ 2.5
O=C(O)c1ccc(CS(=O)c2cccc(C(F)(F)F)c2)o1 (stereo unspecified)	bIAP activator 3.2
Nc1ccc2nc(CCCCCCCCc3nc4ccc(N)cc4[nH]3)[nH]c2c1	bIAP activator 2
COc1cc(NC(=S)NCCC(c2ccccc2)c2ccccc2)c(OC)cc1Cl	mIAP activ 3.5
CC(C)N1CC(O)=C(c2nc3ccccc3[nH]2)C1=N	bIAP activator 2.2
C[C@@H]1C=C[C@](Cc2ccccc2)(C(=O)NCCc2c[nH]c3ccccc23)N1C(=O)c1ccccc1	bIAP activator 2.1
Cc1cccc(NC(=S)NC(C)CCc2ccccc2)c1 (stereo unspecified)	mIAP activ 2.2
C#CCOCCOCCOCCNc1nc(N2CCOCC2)nc(N2CCN(C(=O)CCCCCCCCCCNC(=O)[C@@H](CCSC)n3cc(CCO)nn3)CC2)n1	none (no result: bIAP inh, bIAP activator)
Cc1ccc(NC(=O)C2CCN(S(=O)(=O)c3ccc4c(c3)NC(=O)C(C)S4)CC2)cc1Cl (stereo unspecified)	mIAP activ 2.37 (no result: bIAP inh, bIAP activator)
O=C(NCc1ccccc1)NC1(C(=O)N2CCN(c3ccccc3)CC2)CCCCC1	mIAP activ 2.3, bIAP activator 2.1
COc1cc(C)c2c(c1C=O)Oc1c(c(C)c(O)c3c1C(O)OC3=O)OC2=O (stereo unspecified)	mIAP block 54
O=C(NCC1CCCO1)c1ccc(Cl)c(S(=O)(=O)Nc2ccccc2)c1 (stereo unspecified)	none (no result: bIAP inh, bIAP activator)
CCN(CC(=O)NCc1cccs1)C(=O)c1cccc(S(=O)(=O)N2CC(C)OC(C)C2)c1 (stereo unspecified)	none (no result: bIAP inh, bIAP activator)
CCOC(=O)N1CCN(CC(O)COc2ccccc2[N+](=O)[O-])CC1 (stereo unspecified)	none (no result: bIAP inh, bIAP activator)
CN1C(=O)[C@H]2[C@@H](/C=C/c3ccccc3)N3C(=O)CN(CC4CC4)C(=O)[C@@]3(C)[C@H]2C1=O	none (no result: bIAP inh, bIAP activator)
Cc1nc2cc(NC(=O)NCc3ccc4c(c3)OCO4)ccc2o1	none
Cc1c(CCOC(=O)C23CC4CC(CC(C)(C4)C2)C3)sc[n+]1Cc1ccccc1	mIAP block 43.0
COc1ccccc1NS(=O)(=O)c1cc(NC(C)=O)ccc1N1CCCCC1	none
FC(F)(F)c1ccc(NC(=S)NC2CCCCC2)cc1	mIAP activ 2.7

High-throughput results: PubChem BioAssay, Sanford-Burnham Center for Chemical Genomics
